# Active and inactive are the calls of the source. The calls are words filed in the database; no cut-off is given here.
# Tests used:
# Mus musculus [1] = experiment: Anti-ulcerative colitis activity in DSS-induced BALB/c mouse ulcerative colitis model assessed as inhibited inflammation in colon at 50 mg/kg administrated for 14 days by H and E staining analysis; format: functional, organism-based; settings: time 14.0 day
# Summary of the method: (§1)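 Male SPF BALB/c mice (18–22 g), n = 8 per group. Colitis induced with freshly prepared 5% DSS (MW 36,000–50,000) in pure water as drinking water ad libitum for 7 days. Treatment at 50 mg/kg ran from day 1 for 14 days; control and model groups received pure water. Mice sacrificed after 14 days of treatment. Data as means ± S.E.M.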
# Mus musculus [2] = experiment: Anti-ulcerative colitis activity in DSS-induced BALB/c mouse ulcerative colitis model assessed as promoted regeneration of intestinal mucosa at 50 mg/kg administrated for 14 days by H and E staining analysis; format: functional, organism-based; settings: time 14.0 day; summary of the method: as §1
# Mus musculus [3] = experiment: Anti-inflammatory activity against DSS-induced ulcerative colitis BALB/c mouse model assessed as reduction in colon macroscopic scores at 50 mg/kg administrated for 14 days; format: functional, organism-based; settings: time 14.0 day; summary of the method: as §1
# Mus musculus [4] = experiment: Anti-inflammatory activity against DSS-induced ulcerative colitis BALB/c mouse model assessed as reduction in TNF-alpha protein expression in colon tissue at 50 mg/kg administrated for 14 days by Western blot analysis; format: functional, organism-based; settings: time 14.0 day; summary of the method: as §1
# Mus musculus [5] = experiment: Anti-inflammatory activity against DSS-induced ulcerative colitis BALB/c mouse model assessed as reduction in TNF-alpha mRNA expression in colon tissue at 50 mg/kg administrated for 14 days by RT-qPCR analysis; format: functional, organism-based; settings: time 14.0 day; summary of the method: as §1
# Mus musculus [6] = experiment: Anti-inflammatory activity against DSS-induced ulcerative colitis BALB/c mouse model assessed as reduction in IL-6 protein expression in colon tissue at 50 mg/kg administrated for 14 days by Western blot analysis; format: functional, organism-based; settings: time 14.0 day; summary of the method: as §1
# Mus musculus [7] = experiment: Anti-inflammatory activity against DSS-induced ulcerative colitis BALB/c mouse model assessed as reduction in IL-6 mRNA expression in colon tissue at 50 mg/kg administrated for 14 days by RT-qPCR analysis; format: functional, organism-based; settings: time 14.0 day; summary of the method: as §1
# Mus musculus [8] = experiment: Anti-inflammatory activity against DSS-induced ulcerative colitis BALB/c mouse model assessed as reduction in IL-1beta protein expression in colon tissue at 50 mg/kg administrated for 14 days by Western blot analysis; format: functional, organism-based; settings: time 14.0 day; summary of the method: as §1
# Mus musculus [9] = experiment: Anti-inflammatory activity against DSS-induced ulcerative colitis BALB/c mouse model assessed as reduction in IL-1beta mRNA expression in colon tissue at 50 mg/kg administrated for 14 days by RT-qPCR analysis; format: functional, organism-based; settings: time 14.0 day; summary of the method: as §1
# Mus musculus [10] = experiment: Anti-inflammatory activity against DSS-induced ulcerative colitis BALB/c mouse model assessed as reduction in mast cells infiltration in colon tissue at 50 mg/kg administrated for 14 days by aldehyde-fuchsin orange G staining based assay; format: functional, organism-based; settings: time 14.0 day; summary of the method: as §1
# Mus musculus [11] = experiment: Anti-inflammatory activity against DSS-induced ulcerative colitis BALB/c mouse model assessed as reduction in MPO activity in colon tissue at 50 mg/kg administrated for 14 days by colorimetric method; format: functional, organism-based; settings: time 14.0 day; summary of the method: as §1
# Mus musculus [12] = experiment: Anti-inflammatory activity against DSS-induced ulcerative colitis BALB/c mouse model assessed as increase in SOD levels in colon tissue at 50 mg/kg administrated for 14 days by xanthine oxidase based method; format: functional, organism-based; settings: time 14.0 day; summary of the method: as §1
# Mus musculus [13] = experiment: Anti-ulcerative colitis activity in DSS-induced BALB/c mouse ulcerative colitis model assessed as reduction in colon damage at 50 mg/kg administrated for 14 days by H and E staining analysis; format: functional, organism-based; settings: time 14.0 day; summary of the method: as §1
# Mus musculus [14] = experiment: Anti-ulcerative colitis activity in DSS-induced BALB/c mouse ulcerative colitis model assessed as decrease in histological scores at 50 mg/kg administrated for 14 days by H and E staining analysis; format: functional, organism-based; settings: time 14.0 day; summary of the method: as §1
# Mus musculus [15] = experiment: Anti-ulcerative colitis activity in DSS-induced BALB/c mouse ulcerative colitis model assessed as decrease in spleen weight at 50 mg/kg administrated for 14 days; format: functional, organism-based; settings: time 14.0 day; summary of the method: as §1
# Mus musculus [16] = experiment: Anti-ulcerative colitis activity in DSS-induced BALB/c mouse ulcerative colitis model assessed as increase in cecum weight at 50 mg/kg administrated for 14 days; format: functional, organism-based; settings: time 14.0 day; summary of the method: as §1
# Mus musculus [17] = experiment: Anti-ulcerative colitis activity in DSS-induced BALB/c mouse ulcerative colitis model assessed as colon length/colon weight ratio at 50 mg/kg administrated for 14 days (reference value: 22.608 +/- 2.655 cm/g); format: functional; settings: time 14 day; summary of the method: as §1
# Mus musculus [18] = experiment: Anti-ulcerative colitis activity in DSS-induced BALB/c mouse ulcerative colitis model assessed as colon weight at 50 mg/kg administrated for 14 days (reference value: 0.369 +/- 0.023 g); format: functional; settings: time 14 day; summary of the method: as §1
# Mus musculus [19] = experiment: Anti-ulcerative colitis activity in DSS-induced BALB/c mouse ulcerative colitis model assessed as colon length at 50 mg/kg administrated for 14 days (reference value: 8.350 +/- 1.111 cm); format: functional; settings: time 14 day; summary of the method: as §1
# Mus musculus [20] = experiment: Anti-ulcerative colitis activity in DSS-induced BALB/c mouse ulcerative colitis model of assessed as reduction in disease activity index at 50 mg/kg administrated for 14 days; format: functional, organism-based; settings: time 14.0 day; summary of the method: as §1
# [21] = test system: Salmonella enterica subsp. enterica serovar Paratyphi B; experiment: Antibacterial activity against Salmonella paratyphi B 0039 after 24 hrs by microdilution method; format: functional, organism-based; settings: 39
# Summary of the method: (§2)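 Test agents diluted in culture medium at ratios 1:2.5 to 1:640 (twofold series) and steam-sterilized; pure water as control. Inoculum from 4–5 colonies grown in nutrient broth 8 h at 37 °C, then diluted to 1.5×10^5 CFU/mL. Broth microdilution in 96-well plate, 0.1 ml strain suspension per well, 37 °C 24 h; MIC read visually.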
# Salmonella typhi = experiment: Antibacterial activity against Typhoid bacillus 50071-16 after 24 hrs by microdilution method; format: functional, organism-based; settings: Salmonella enterica subsp. enterica serovar Typhi; summary of the method: as §2
# Escherichia coli = experiment: Antibacterial activity against Escherichia coli 44113-5 after 24 hrs by microdilution method; format: functional, organism-based
# Summary of the method: (§3)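 Broth microdilution in Mueller Hinton medium, drug media diluted 1:2.5 to 1:640 and sterilized with circulating steam; pure water as control. Four to five colonies grown in nutrient broth 8 h at 37 °C and diluted to 1.5×10^5 CFU/mL. 0.1 ml per well, incubated 37 °C for 24 h; MIC read by observation.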
# Pseudomonas aeruginosa = experiment: Antibacterial activity against Pseudomonas aeruginosa 10211 incubated for 24 hrs; format: functional, organism-based; summary of the method: as §3
# Streptococcus pneumoniae = experiment: Antibacterial activity against Streptococcus pneumoniae 32215 after 24 hrs by microdilution method; format: functional, organism-based; summary of the method: as §3
# Candida albicans = experiment: Antifungal activity against Candida albicans 98001 after 24 hrs by microdilution method; format: functional, organism-based; summary of the method: as §3
# Streptococcus pyogenes = experiment: Antibacterial activity against streptococcus hemolyticus 32210 after 24 hrs by microdilution method; format: functional, organism-based; summary of the method: as §3
# Staphylococcus aureus = experiment: Antibacterial activity against Staphylococcus aureus 261112-5 after 24 hrs by microdilution method; format: functional, organism-based; summary of the method: as §3
SMILES,Activity (Mus musculus [4]),Activity (Mus musculus [5]),Activity (Mus musculus [6]),Activity (Mus musculus [7]),Activity (Mus musculus [8]),Activity (Mus musculus [9]),Activity (Mus musculus [13]),Activity (Mus musculus [15]),Activity (Mus musculus [16]),Ratio (Mus musculus [17]),Activity (Mus musculus [18]) [g],Activity (Mus musculus [19]) [cm],Activity (Mus musculus [20]),Activity [21],Activity (Salmonella typhi),Activity (Escherichia coli),Activity (Pseudomonas aeruginosa),Activity (Streptococcus pneumoniae),Activity (Candida albicans),Activity (Streptococcus pyogenes),other results
COc1ccc2cc3[n+](cc2c1OCCCCOC(=O)[C@H]1O[C@@H](Oc2cc4oc(-c5ccccc5)cc(=O)c4c(O)c2O)[C@H](O)[C@@H](O)[C@@H]1O)CCc1cc2c(cc1-3)OCO2,Active,Active,Active,Active,Active,Active,Active,Active,Active,29.769,0.311,9.288,Active,Active,Active,Active,Active,Active,Active,Active,Activity (Mus musculus [1]): Active; Activity (Mus musculus [2]): Active; Activity (Mus musculus [3]): Active; Activity (Mus musculus [10]): Active; Activity (Mus musculus [11]): Active; Activity (Mus musculus [12]): Active; Activity (Mus musculus [14]): Active; Activity (Staphylococcus aureus): Active
O=C(O)[C@H]1O[C@@H](Oc2cc3oc(-c4ccccc4)cc(=O)c3c(O)c2O)[C@H](O)[C@@H](O)[C@@H]1O [BAICALIN],inactive,inactive,inactive,inactive,inactive,inactive,inactive,inactive,inactive,24.172,0.369,8.74,inactive,inactive,inactive,inactive,inactive,inactive,inactive,inactive,Activity (Staphylococcus aureus): inactive
COc1ccc2cc3[n+](cc2c1OC)CCc1cc2c(cc1-3)OCO2.[Cl-] [BERBERINE CHLORIDE],Active,Active,Active,Active,Active,Active,Active,inactive,Active,28.175,0.315,8.95,Active,Active,Active,Active,Active,Active,Active,Active,Activity (Mus musculus [1]): Active; Activity (Mus musculus [2]): Active; Activity (Mus musculus [10]): Active; Activity (Mus musculus [11]): Active; Activity (Mus musculus [14]): Active; Activity (Staphylococcus aureus): Active

# From ChEMBL document CHEMBL4665879, “Design, synthesis and evaluation of a baicalin and berberine hybrid compound as therapeutic agent for ulcerative colitis” (2020)
